Key:
[1] = system: panel of 35 known-liability targets including GPCRs and ion channels; test: Known-liability off-target panel; settings: 300 kinases at 1 μM and 35 known-liability targets at 10 μM
[2] = Mouse preliminary tolerability study; type: in vivo
Outline: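 Dosing was oral, twice daily, for 5 days. Recorded: mortality, clinical observations (e.g. temperature to touch, posture, gait, activity), body weight and weight gain, food consumption, and gross pathology.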

[3] = Mouse pharmacokinetic study; type: in vivo; settings: for clearance: female, Balb/c, mouse, plasma, iv
Outline: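 Female Balb/c mice received test compound i.v. plus p.o., either 1 and 50 mg/kg or 2 and 12.5 mg/kg (n = 3 mice per route). Some arms were pretreated with 1-aminobenzotriazole (50 mg/kg p.o., 2 h before dosing) as a cytochrome P450 inhibitor; others had none. Blood concentration–time profiles were obtained.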

[4] = system: T. cruzi strain (CL Brener); test: In vivo efficacy, bioluminescent acute T. cruzi infection in BALB/c mice; parameters: species or system Trypanosoma cruzi; settings: 50 mg/kg BID p.o. 5 days
Outline: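 Female BALB/c mice, 7–8 weeks old, housed specific-pathogen-free, infected i.p. with 1 × 10³ CL Brener trypomastigotes from SCID mouse blood. The parasites constitutively express the red-shifted luciferase PpyRE9h. From day 14 post-infection (acute peak), mice (n = 3) received test compound orally at 50 mg/kg twice daily for 5 days. Parasite burden was tracked by in vivo bioluminescence imaging against untreated controls through day 18, with animals observed for adverse effects.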

Mouse cassette dosing PK = type: in vivo; settings: male, ICR, plasma, iv, 0.1 mg/kg
TcCYP51 = TcCYP51 (Trypanosoma cruzi, UniProt Q7Z1V1); test: Fluorescence-based Trypanosoma cruzi CYP51 inhibition assay; type: biochemical; settings: concentrations up to and including 100 μM
[5] = single p.o. dose 50 mg/kg, no ABT, 50 mg/kg

Sequence of TcCYP51 (Q7Z1V1 whole entry): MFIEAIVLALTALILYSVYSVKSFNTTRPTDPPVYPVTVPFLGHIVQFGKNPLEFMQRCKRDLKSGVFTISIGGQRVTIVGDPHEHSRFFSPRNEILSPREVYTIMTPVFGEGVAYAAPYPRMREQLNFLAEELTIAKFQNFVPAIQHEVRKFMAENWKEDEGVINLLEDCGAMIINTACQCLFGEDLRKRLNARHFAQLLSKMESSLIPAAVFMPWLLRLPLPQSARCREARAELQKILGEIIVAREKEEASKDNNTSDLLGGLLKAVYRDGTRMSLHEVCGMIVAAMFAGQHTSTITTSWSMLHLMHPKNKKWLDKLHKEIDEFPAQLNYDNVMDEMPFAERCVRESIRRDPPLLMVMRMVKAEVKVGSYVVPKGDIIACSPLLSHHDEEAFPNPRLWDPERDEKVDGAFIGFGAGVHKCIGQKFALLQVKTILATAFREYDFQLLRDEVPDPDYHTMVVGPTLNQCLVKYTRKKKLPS

SMILES | off-target activity [1] | tolerability (5 days BID p.o.) ([2]; healthy mice, 10, 50, 100 mg/kg BID p.o., 5 days) | clearance ([3]; 1 mg/kg) [mL/min/kg] | tolerability (single p.o. dose) [3, 5] | adverse effects during treatment of infected mice [4] | no-observed-adverse-effect-level (NOAEL) ([2]; BID p.o. 5 days, female mice) | multiday tolerability observations ([2]; female Balb/c mice, 10, 50, 100 mg/kg/dose BID p.o. up to 5 days, 1 animal/group) | clearance ([3]; 2 mg/kg) [mL/min/kg] | tolerability (single p.o. dose) ([3]; single dose 12.5 mg/kg p.o. with ABT 50 mg/kg p.o. 2 h prior) | tolerability (single p.o. dose) ([3]; single dose 12.5 mg/kg p.o. with ABT 50 mg/kg p.o. 2 h prior, listed as 85 + ABT) | clearance (Mouse cassette dosing PK) [mL/min/kg] | TcCYP51 inhibitory activity (TcCYP51)
CC(C)(Nc1nc(-c2ccccn2)nc2ccccc12)c1ccccn1 [Compound 54, 2-(Pyridin-2-yl)-N-(2-(pyridin-2-yl)propan-2-yl)quinazolin-4-amine] | no known off-target activity with the exception of 5HT-1A antagonism | poor | 12.4 | No adverse reactions or compound-related side effects were observed | – | – | – | – | – | – | – | –
c1ccc(-c2nc(N3CCC(c4ccccn4)C3)c3ccccc3n2)nc1 (stereo not shown) [Compound 85, 2-(pyridin-2-yl)-4-(3-(pyridin-2-yl)pyrrolidin-1-yl)quinazoline] | – | – | – | no adverse issues were noted | no adverse effects were observed | 100 mg/kg/dose (BID) | well tolerated | 4.9 | adverse tolerability events were observed after the single dose | poor | 38.5 | –
Fc1ccc(C2CCN(c3nc(-c4ccccn4)nc4ccccc34)C2)cc1 (stereo not shown) [Compound 83, 4-[3-(4-Fluorophenyl)pyrrolidin-1-yl]-2-(pyridin-2-yl)quinazoline] | – | – | – | – | – | – | – | – | – | – | – | no inhibitory activity

From article PMC9884087 (Journal of Medicinal Chemistry, 2023)
